The nature of data set [1]: Therapeutic index, ratio of IC50 for human MRC5 cells to IC50 for human SK-N-MC cells. Conditions: MRC5 cells and SK-N-MC cells, read-out: Ratio IC50. It is filed as cell-based.
Data set [2] can be described thus: Toxicity in human SK-N-MC cells assessed as cell viability after 3 hrs by trypan blue staining. It is filed as cell-based. Set-up: concentration or dose not given beside the values. Conditions: read-out: Activity. In short, it runs like this:
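Viability of SK-N-MC cells judged by Trypan blue staining after the 3 h chelator incubation used in the 59Fe mobilization assays.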

The subject of a further data set is MRC5. Put plainly: Cytotoxicity against human MRC5 cells after 72 hrs […]. It is filed as cell-based. Conditions: MRC5, 72 h.
For data set [3], the system named is SK-N-MC. Put plainly: Induction of intracellular reactive oxygen species production in human SK-N-MC cells assessed as oxidation of H2DCF into DCF at 25 uM after 3 hrs by FACS analysis relative to control. It is filed as functional. On the technique in general: In flow cytometry, cells or beads pass a laser one at a time.
For data set [4], the system named is SK-N-MC. Kind of data set: Antiproliferative activity against human SK-N-MC cells after 72 hrs by MTS assay. It is filed as functional, cell-based. On the technique in general: Tetrazolium assays rely on reduction of a dye to a coloured formazan, in cell work by metabolically active cells.
In data set [5] the test system is SK-N-MC. Put plainly: 59Fe uptake from transferrin in human SK-N-MC cells at 25 uM after 3 hrs relative to control.
The subject of another data set is M109. Kind of data set: Anticancer activity against mouse M109 cells xenografted in iv dosed CD2F1 mouse assessed as reduction in tumor growth after 5 days. Format: functional.
The subject of data set [6] is SK-N-MC. Put plainly: Induction of Fe efflux in human SK-N-MC cells assessed as release of intracellular 59Fe up to 25 uM after 3 hrs by gamma-scintillation counting. Format: functional.

The structures appear in SMILES notation.

For orientation: IC50 means the concentration needed to halve the response being measured.

Regarding `CN(C)C(=S)N/N=C(\c1ccccc1)c1ccccn1`, the selectivity ratio in data set [1] turned out to be 116. The viability at 3 h in data set [2] was over 99%. For the same compound, the IC50 in the data set on MRC5 was 1010 nM; in the data set with SK-N-MC [4], 9 nM. For the same compound, in the data set with SK-N-MC [3], the Activity was determined as 156%.

For `NC(=S)N/N=C(\c1ccccc1)c1ccccn1`, the viability at 3 h in data set [2] was over 99%. Further, the values for the IC50 in the data set on MRC5 and with SK-N-MC [4] were over 25000 nM and 5590 nM, respectively.

For the compound `CNC(=S)N/N=C(\c1ccccc1)c1ccccn1`, in data set [1], the selectivity ratio worked out at 96. The viability at 3 h in data set [2] is over 99%. The figures for the IC50 with MRC5 and in the data set on SK-N-MC [4] were 2320 nM and 24 nM, respectively. Further, in the data set on SK-N-MC [3], the Activity is 114%.

On to `CN(C)C(=S)NN=C(c1ccccn1)c1ccccn1`, for which the level, % of control at 25 µM in the data set on SK-N-MC [5] was determined as 4%. Moreover, the “inhibition (INH)” value in the data set on M109 turned out to be 50%. Besides, the viability at 3 h in data set [2] is over 99%. In the data set on SK-N-MC [6], the Activity was found to be 53%. The same compound returned an IC50 in the data set with SK-N-MC [4] of 4 nM.

In turn, `O=C(N/N=C/c1c(O)ccc2ccccc12)c1ccncc1` gave a level, % of control at 25 µM in the data set with SK-N-MC [5] of 6%. For the same compound, the viability at 3 h in data set [2] is over 99%. For the same compound, the Activity in the data set with SK-N-MC [6] was found to be 55%. In addition, in the data set on SK-N-MC [4], the midpoint of inhibition, the IC50, lay at 2530 nM.

In the case of `CCNC(=S)N/N=C(\c1ccccc1)c1ccccn1`, the selectivity ratio in data set [1] is 64. Moreover, the viability at 3 h in data set [2] was over 99%. In addition, the IC50 in the data set with MRC5 was 738 nM; in the data set on SK-N-MC [4] it was 12 nM. In addition, the Activity in the data set with SK-N-MC [3] is 138%.

Consider `CC(=O)N(O)CCCCCNC(=O)CCC(=O)N(O)CCCCCNC(=O)CCC(=O)N(O)CCCCCN` [DEFEROXAMINE], for which, in the data set on SK-N-MC [5], the level, % of control at 25 µM amounted to 74%. In data set [2], the viability at 3 h was over 99%. Besides, the Activity in the data set on SK-N-MC [6] is on record as 23%. Inhibition in the data set on SK-N-MC [4] was half-maximal at 22700 nM (IC50).

The record behind these values is ChEMBL document CHEMBL1828537, “Halogenated 2'-benzoylpyridine thiosemicarbazone (XBpT) chelators with potent and selective anti-neoplastic activity: relationship to intracellular redox activity” (J Med Chem, 2011).
